Data set [1] deals with Mus musculus. In words: Neurotoxicity in ip dosed Swiss albino mouse assessed as impair in motor coordination at 300 mg/kg, ip after 0.5 hrs by rotarod test. It is filed as toxicity, organism-based. Also noted: dose 300 mg/kg, route intraperitoneal. To be noted: in vivo. In short, it runs like this:
(§1)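 Rotarod motor-impairment test in male Swiss albino mice dosed i.p. at 30, 100 or 300 mg/kg in 5% gum acacia/water. Mice that fell off the rotating rod within 30 s during pretraining were excluded. The dose at which animals fell off was recorded at 0.5 and 4 h.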

The subject of data set [2] is Mus musculus. Put plainly: Anticonvulsant activity against subcutaneous pentylenetetrazole-induced seizures in ip dosed Swiss albino mouse assessed as minimum effective dose after 4 hrs. In kind it is functional. The conditions noted are these: read-out: MED. The procedure, abridged: (§2)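 Male Swiss albino mice (18–25 g) were dosed i.p. with the compound in 5% gum acacia/water at 30, 100 or 300 mg/kg. Thirty minutes later they received PTZ 85 mg/kg (CD97) and were watched for seizures over 4 h. Readings at 0.5 and 4 h gave the lowest dose active in half or more of the animals. Myoclonic jerks were noted separately.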

In data set [3] the test system is Mus musculus. In words: Anticonvulsant activity against maximal electroshock-induced seizures in Swiss albino mouse at 300 mg/kg, ip after 0.5 hrs. It is filed as functional, organism-based. Also noted: dose 300 mg/kg. In short, it runs like this: (§3)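 Male Swiss albino mice (18–25 g) received the compound suspended in 5% gum acacia/water, i.p. at 30, 100 and 300 mg/kg (one to four animals per dose). Maximal electroshock was applied at 0.5 and 4 h. Protection meant abolition of the hind limb tonic extensor component. The lowest dose protecting half or more of the mice was recorded.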
In general terms: The maximal electroshock test induces tonic seizures with an electrical stimulus.

In data set [4] the test system is Mus musculus. Put plainly: Neurotoxicity in ip dosed Swiss albino mouse assessed as minimum dose required to cause impair in motor coordination after 4 hrs by rotarod test. It is filed as toxicity, organism-based. The conditions noted are these: in vivo. The procedure, abridged: as §1
Background: Falling from the rotarod earlier than controls is read as motor impairment.

In data set [5] the test system is Mus musculus. In words: Toxicity in subcutaneous pentylenetetrazole-induced Swiss albino mouse assessed as myoclonic jerks at 300 mg/kg, ip after 0.5 hrs. Set-up: dose 300 mg/kg. In kind it is organism-based. In short, it runs like this: as §2
Data set [6] concerns Mus musculus. In words: Anticonvulsant activity against maximal electroshock-induced seizures in ip dosed Swiss albino mouse assessed as minimum effective dose after 4 hrs. To be noted: read-out: MED. In kind it is functional. The procedure, abridged:
as §3

Data set [7] relates to Mus musculus. In words: Anticonvulsant activity against subcutaneous pentylenetetrazole-induced seizures in ip dosed Swiss albino mouse assessed as minimum effective dose after 0.5 hrs. To be noted: read-out: MED. It is filed as functional. In short, it runs like this: as §2
Data set [8] relates to Mus musculus. In words: Toxicity in subcutaneous pentylenetetrazole-induced Swiss albino mouse assessed as death at 30 to 300 mg/kg, ip after 4 hrs. In kind it is organism-based. Also noted: dose 30-300 mg/kg. In short, it runs like this:
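Male Swiss albino mice (18–25 g) given compound suspended in 5% gum acacia/water, i.p. at 30, 100 or 300 mg/kg, one to four animals per dose. PTZ at 85 mg/kg was injected 30 min after compound. Animals were examined 0.5 and 4 h after administration, and death following tonic extension was noted. The maximum dose was 300 mg/kg.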

In data set [9] the test system is Mus musculus. Put plainly: Anticonvulsant activity against maximal electroshock-induced seizures in Swiss albino mouse at 300 mg/kg, ip after 4 hrs. In kind it is functional, organism-based. Also noted: dose 300 mg/kg. The procedure, abridged:
as §3

For data set [10], the system named is Mus musculus. Put plainly: Neurotoxicity in ip dosed Swiss albino mouse assessed as minimum dose required to cause impair in motor coordination after 0.5 hrs by rotarod test. To be noted: in vivo. In kind it is toxicity, organism-based. In short, it runs like this:
as §1

Data set [11] concerns Mus musculus. In words: Restoration of GSH peroxidase activity in subcutaneous pentylenetetrazole treated Swiss albino mouse brain assessed per mg of protein at 100 mg/kg, ip after 4 hrs. In kind it is functional. To be noted: route intraperitoneal. In short, it runs like this: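 Brain homogenate came from PTZ-treated mice 4 h after 100 mg/kg i.p. dosing, using the 10500 × g supernatant. Samples were equilibrated 5 min at 25 °C, started with H2O2, and A340 was followed for 5 min. n = 6.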

The test system of data set [12] is Mus musculus. Put plainly: Restoration of GSH level in subcutaneous pentylenetetrazole treated Swiss albino mouse brain assessed per gram of tissue at 100 mg/kg, ip after 4 hrs. In kind it is functional. To be noted: route intraperitoneal. The procedure, abridged:
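Brains were taken from PTZ-treated mice 4 h after 100 mg/kg i.p. dosing. Tissue was deproteinized with an equal volume of 10% TCA for 2 h at 4 °C and centrifuged at 2000 g for 15 min. The supernatant was mixed with 0.4 M Tris (pH 8.9) containing 0.02 M EDTA, and 0.01 M DTNB was added before spectrophotometric reading. n = 6.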

For data set [13], the system named is Mus musculus. Put plainly: Reduction of lipid peroxidation in subcutaneous pentylenetetrazole treated Swiss albino mouse brain assessed reduction of malondialdehyde level per mg of protein at 100 mg/kg, ip after 4 hrs by TBARS assay. It is filed as functional. The conditions noted are these: route intraperitoneal. The procedure, abridged: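 PTZ-treated mice were dosed at 100 mg/kg i.p. and decapitated 4 h after the last injection. Brains were homogenized in four volumes of ice-cold 50 mM Tris-HCl, pH 7.4, and spun at 3000 × g for 15 min. TBARS in the supernatant was read at 532 nm in the upper organic layer and expressed as nmol MDA/mg protein. n = 6, mean ± S.E.M.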

The subject of data set [14] is Rattus norvegicus. In words: Anticonvulsant activity against subcutaneous pentylenetetrazole-induced seizures in Wistar albino rat at 50 mg/kg, ip after 1 hr. It is filed as functional.
Data set [15] has as its system Rattus norvegicus. Put plainly: Anticonvulsant activity against subcutaneous pentylenetetrazole-induced seizures in Wistar albino rat at 50 mg/kg, ip after 2 hrs. It is filed as functional.
For data set [16], the system named is Mus musculus. Put plainly: Restoration of SOD activity in subcutaneous pentylenetetrazole treated Swiss albino mouse brain assessed per mg of protein at 100 mg/kg, ip after 4 hrs. In kind it is functional. The conditions noted are these: route intraperitoneal. In short, it runs like this: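 The ethanol phase of an ethanol/chloroform (5:3) extract of brain supernatant was used, from PTZ-treated mice 4 h after 100 mg/kg i.p. Superoxide was generated by xanthine–xanthine oxidase at pH 10.2 with NBT, 20 min at 25 °C. The reaction was stopped with CuCl2 and read at 560 nm. One unit gives 50% inhibition of NBT reduction; results are expressed as U/mg protein. n = 6.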

Data set [17] concerns Rattus norvegicus. In words: Anticonvulsant activity against subcutaneous pentylenetetrazole-induced seizures in Wistar albino rat at 50 mg/kg, ip after 0.5 hrs. In kind it is functional.
Data set [18] relates to Mus musculus. Put plainly: Anticonvulsant activity against maximal electroshock-induced seizures in ip dosed Swiss albino mouse assessed as minimum effective dose after 0.5 hrs. In kind it is functional. The conditions noted are these: read-out: MED. The procedure, abridged: as §3
For data set [19], the system named is Rattus norvegicus. Put plainly: Anticonvulsant activity against subcutaneous pentylenetetrazole-induced seizures in Wistar albino rat at 50 mg/kg, ip after 0.25 hrs. In kind it is functional. The conditions noted are these: route intraperitoneal.
Data set [20] relates to Mus musculus. In words: Toxicity in subcutaneous pentylenetetrazole-induced Swiss albino mouse assessed as myoclonic jerks at 100 mg/kg, ip after 0.5 hrs. Set-up: dose 100 mg/kg. In kind it is organism-based. The procedure, abridged:
as §2

Calls of active or inactive are those of the source. No cut-off for these calls is given here.

For the compound `C/C(=N\NC(=O)Nc1cccc2ccccc12)c1ccc(Cl)cc1Cl`, the figures for the Activity entry with Mus musculus [1], in the data set with Mus musculus [4] and in the data set on Mus musculus [5] were “Non-toxic”, 300 mg/kg and “Toxic”, respectively. The minimal effective dose in the data set with Mus musculus [2] and with Mus musculus [6] was 300 mg/kg throughout. Moreover, in the data set with Mus musculus [3], the result was inactive.

Regarding `O=C(N/N=C/c1ccccc1O)Nc1cccc2ccccc12`, the minimal effective dose with Mus musculus [7] was 300 mg/kg. Further, the result with Mus musculus [3] and in the data set with Mus musculus [9] was inactive. Moreover, the Activity was 300 mg/kg with Mus musculus [4], “Toxic” with Mus musculus [8] and 300 mg/kg with Mus musculus [10].

On to `COc1cc(/C=N/NC(=O)Nc2cccc3ccccc23)cc(OC)c1OC`, for which the Activity with Mus musculus [11] was found to be 1.97 U; with Mus musculus [12], 24.56 µg; with Mus musculus [13] it was 1.87 nmol; with Rattus norvegicus [14], 75%; with Rattus norvegicus [15], 50%; in the data set on Mus musculus [4] it was 300 mg/kg. Besides, the Activity in the data set on Mus musculus [16] was 1.77 U; in the data set with Rattus norvegicus [17], 100%; with Mus musculus [10] it was 300 mg/kg; in the data set on Rattus norvegicus [19], 25%. The minimal effective dose in the data set with Mus musculus [7], in the data set with Mus musculus [2], with Mus musculus [18] and in the data set on Mus musculus [6] was 100 mg/kg throughout.

For `CN(C)c1ccc(/C=N/NC(=O)Nc2cccc3ccccc23)cc1`, the minimal effective dose in the data set with Mus musculus [2] is 300 mg/kg; in the data set with Mus musculus [18], 100 mg/kg; with Mus musculus [6], 100 mg/kg. For the same compound, the results for the Activity in the data set with Mus musculus [4], in the data set with Mus musculus [10] and in the data set with Mus musculus [20] were 100 mg/kg, 100 mg/kg and “Toxic”, respectively.

As for `O=C(N/N=C/c1ccc([N+](=O)[O-])cc1)Nc1cccc2ccccc12`, the Activity in the data set with Mus musculus [11] was 1.47 U; in the data set on Mus musculus [12], 16.76 µg; in the data set with Mus musculus [1], “Non-toxic”; in the data set on Mus musculus [13] it was 3.39 nmol; with Mus musculus [4], 300 mg/kg; with Mus musculus [16] it was 1.73 U. The Activity result with Mus musculus [20] was “Toxic”. The minimal effective dose in the data set on Mus musculus [2], in the data set with Mus musculus [18] and in the data set with Mus musculus [6] was 300 mg/kg each time.

On to `O=C(N/N=C/c1ccc(F)cc1)Nc1cccc2ccccc12`, for which the Activity result in the data set on Mus musculus [1] is “Non-toxic”; with Mus musculus [4], 100 mg/kg; in the data set on Mus musculus [8], “Toxic”. Also, the minimal effective dose in the data set on Mus musculus [7] and in the data set with Mus musculus [6] was 300 mg/kg throughout. Further, the result in the data set on Mus musculus [3] was inactive.
